Assay results published in PMC4004375 (European journal of medicinal chemistry, 2013).

Tests used:
[1] = biological target: intracellular HCV NS5B RdRp activity (Hepatitis C virus genotype 1b, UniProt P26663); test: BHK-NS5B-FRLuc reporter: intracellular NS5B RdRp activity; type: cell-based; conditions: 100 μM, 42 h, percent of DMSO controls
Method in brief: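 BHK cells stably expressing NS5B and carrying a bicistronic (+)FLuc-(−)UTR-RLuc reporter were grown in DMEM with 10% FBS, antibiotic-antimycotic, nonessential amino acids, 1 mg/mL G418 and […] at 37 °C and 5% CO2. Cells were seeded at 1 × 10^4 cells/well and dosed 8 h later with 100 μM test compound. Cells were lysed 42 h after treatment and read by dual luciferase. Activity is the percent reduction in RLuc/FLuc versus DMSO controls.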

[2] = system: Huh7.5 cells; test: Cell viability in parental Huh7.5 cells by MTS assay; type: cell-based; conditions: 100 μM, 42 h
Method in brief: (§1)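 Cytotoxicity was run in parallel with the HCV replicon assays, using parental Huh7.5 cells at 37 °C and 5% CO2. Cells were seeded at 1 × 10^4 cells/well and exposed 8 h later to test compound at 100 μM or to matching DMSO for 42 h. Viability was read by the colorimetric MTS assay.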

[3] = system: HCV RNA replication of genotype 1b (Huh7/Rep-Feo1b); test: HCV 1b replicon luciferase reporter assay; type: cell-based, Hepatitis C virus genotype 1b; conditions: Huh7/Rep-Feo1b cells, 100 μM, 42 h
[4] = system: HCV RNA replication of genotype 2a (Huh7.5-FGR-JC1-Rluc2A); test: HCV 2a replicon luciferase reporter assay; type: cell-based, Hepatitis C virus genotype 2a; conditions: Huh7.5-FGR-JC1-Rluc2A cells, 100 μM, 42 h
[5] = system: BHK-NS5B-FRLuc reporter cells; type: cell-based; conditions: 100 μM, 42 h, firefly luciferase versus DMSO controls
[6] = Cell viability in parental Huh7.5 cells by MTS assay; type: cell-based; conditions: human, parental Huh7.5 cells, Huh7.5 Cytotoxicity (%)
Method in brief: as §1

intracellular HCV NS5B RdRp activity, sequence (P26663 2420-3010): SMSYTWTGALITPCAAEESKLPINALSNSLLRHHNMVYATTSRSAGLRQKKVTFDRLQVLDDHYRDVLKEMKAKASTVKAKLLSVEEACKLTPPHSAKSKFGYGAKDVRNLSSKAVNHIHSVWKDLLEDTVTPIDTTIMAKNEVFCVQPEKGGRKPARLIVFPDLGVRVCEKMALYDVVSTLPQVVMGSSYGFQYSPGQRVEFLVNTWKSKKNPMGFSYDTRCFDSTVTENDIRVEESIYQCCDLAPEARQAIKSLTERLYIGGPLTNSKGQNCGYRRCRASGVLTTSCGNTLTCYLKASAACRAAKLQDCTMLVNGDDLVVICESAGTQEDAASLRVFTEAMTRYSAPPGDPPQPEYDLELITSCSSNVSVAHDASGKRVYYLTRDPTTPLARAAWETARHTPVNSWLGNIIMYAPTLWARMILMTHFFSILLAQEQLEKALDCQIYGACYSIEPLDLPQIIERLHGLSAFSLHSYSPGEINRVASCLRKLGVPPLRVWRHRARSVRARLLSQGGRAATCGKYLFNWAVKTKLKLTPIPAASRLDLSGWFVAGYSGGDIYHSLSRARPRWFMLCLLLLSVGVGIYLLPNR

Molecule | BHK-NS5B FR Luc Inhibition (%) [1] | Huh7.5 Cytotoxicity (%) [2] [%] | 1b Replicon reporter Inhibition (%) [3] | 2a Replicon reporter Inhibition (%) [4] | BHK-NS5B FR Luc Cytotoxicity (%) [5] [%] | cytotoxicity at 42 h, 100 µM [6] [%]
2-[[5-(4-Fluorophenyl)-1,3,4-thiadiazol-2-yl]imino]-5-(2,6-dimethoxybenzylidene)-1,3-thiazolidin-4-one [Compound 17] | 7.0 ± 1.8% | 13.9 ± 1.6 | 51.2 ± 6.3% | 50.4 ± 5.2% | – | –
2-[[5-(4-Fluorophenyl)-1,3,4-thiadiazol-2-yl]imino]-5-(4-nitrobenzylidene)-1,3-thiazolidin-4-one [Compound 16] | no inhibition and n.i | 63.0 ± 4.4 | 87.7 ± 1.4% | 93.2 ±1.7% | 73.7 ± 8.6 | –
Nc1nnc(-c2ccc(F)cc2)s1 [Compound 3, 2-Amino-5-(4-fluorophenyl)-1,3,4-thiadiazole] | – | – | – | – | 0.0 | –
Nc1nnc(-c2ccc(Cl)cc2)s1 [Compound 4, 2-Amino-5-(4-chlorophenyl)-1,3,4-thiadiazole] | did not inhibit and n.i. | – | – | – | – | –
O=C(CCl)Nc1nnc(-c2ccc(F)cc2)s1 [Compound 5, 2-Chloro-N-[5-(4-fluorophenyl)-1,3,4-thiadiazol-2-yl]acet-amide] | – | – | near complete inhibition | near complete inhibition | – | > 70
O=C(CCl)Nc1nnc(-c2ccc(Cl)cc2)s1 [Compound 6, 2-Chloro-N-[5-(4-chlorophenyl)-1,3,4-thiadiazol-2-yl]acet-amide] | – | – | near complete inhibition | near complete inhibition | – | > 70
O=C1CS/C(=N/c2nnc(-c3ccc(F)cc3)s2)N1 [Compound 7, 2-[[5-(4-Fluorophenyl)-1,3,4-thiadiazol-2-yl]imino]-1,3-thiazolidine-4-one] | – | – | – | – | 0.0 | –
O=C1N/C(=N\c2nnc(-c3ccc(F)cc3)s2)S/C1=C\c1c(F)cccc1Cl [Compound 12, 2-[[5-(4-Fluorophenyl)-1,3,4-thiadiazol-2-yl]imino]-5-(2-chloro-6-fluoro-benzylidene)-1,3-thiazolidin-4-one] | – | – | near complete inhibition | near complete inhibition | – | > 70
O=C1N/C(=N\c2nnc(-c3ccc(F)cc3)s2)S/C1=C\c1ccc(Cl)cc1Cl [Compound 14, 2-[[5-(4-Fluorophenyl)-1,3,4-thiadiazol-2-yl]imino]-5-(2,4-dichlorobenzylidene)-1,3-thiazolidin-4-one] | n.i | – | – | – | – | –
O=C1N/C(=N\c2nnc(-c3ccc(F)cc3)s2)S/C1=C\c1c(Cl)cccc1Cl [Compound 15, 2-[[5-(4-Fluorophenyl)-1,3,4-thiadiazol-2-yl]imino]-5-(2,6-dichlorobenzylidene)-1,3-thiazolidin-4-one] | – | – | near complete inhibition | near complete inhibition | – | > 70
O=C1N/C(=N\c2nnc(-c3ccc(Cl)cc3)s2)S/C1=C\c1ccc(F)cc1 [Compound 20, 2-[[5-(4-Chlorophenyl)-1,3,4-thiadiazol-2-yl]imino]-5-(4-fluorobenzylidene)-1,3-thiazolidin-4-one] | no inhibition and n.i | – | – | – | – | –
O=C1N/C(=N\c2nnc(-c3ccc(Cl)cc3)s2)S/C1=C\c1c(F)cccc1Cl [Compound 21, 2-[[5-(4-Chlorophenyl)-1,3,4-thiadiazol-2-yl]imino]-5-(2-chloro-6-fluoro-benzylidene)-1,3-thiazolidin-4-one] | n.i. | – | n.i. | n.i. | – | 0
O=C1N/C(=N\c2nnc(-c3ccc(Cl)cc3)s2)S/C1=C\c1ccccc1Cl [Compound 22, 2-[[5-(4-Chlorophenyl)-1,3,4-thiadiazol-2-yl]imino]-5-(2-chlorobenzylidene)-1,3-thiazolidin-4-one] | n.i. | – | n.i. | n.i. | – | 0
O=C1N/C(=N\c2nnc(-c3ccc(Cl)cc3)s2)S/C1=C\c1ccc(Cl)cc1Cl [Compound 23, 2-[[5-(4-Chlorophenyl)-1,3,4-thiadiazol-2-yl]imino]-5-(2,4-dichlorobenzylidene)-1,3-thiazolidin-4-one] | n.i. | – | n.i. | n.i. | – | 0
O=C1N/C(=N\c2nnc(-c3ccc(Cl)cc3)s2)S/C1=C\c1c(Cl)cccc1Cl [Compound 24, 2-[[5-(4-Chlorophenyl)-1,3,4-thiadiazol-2-yl]imino]-5-(2,6-dichlorobenzylidene)-1,3-thiazolidin-4-one] | – | – | near complete inhibition | near complete inhibition | – | > 70
COc1cccc(OC)c1/C=C1\S/C(=N/c2nnc(-c3ccc(Cl)cc3)s2)NC1=O [Compound 25, 2-[[5-(4-Chlorophenyl)-1,3,4-thiadiazol-2-yl]imino]-5-(2,6-dimethoxy-benzylidene)-1,3-thiazolidin-4-one] | – | – | near complete inhibition | near complete inhibition | – | > 70
